# Measurements published in the RNAGym collection of RNA variant scans (doi:10.1126/science.aae0568).
# Variants at the floor of the assay were thinned out.
# B1: tRNA (parent)
# chain: GUUCCGUUGGCGUAAUGGUAACGCGUCUCCCUCCUAAGGAGAAGACUGCGGGUUCGAGUCCCGUACGGAACG
# Variants of: B1
# Assay: yeast fitness relative to wild type (ratio to wild type); higher = fitter; tRNA-Arg(CCU), competitive growth, 37 C, YPD
# Procedure, shortened: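 Changes in genotype frequencies gave Darwinian fitness relative to wild type. Frequencies were read by 100-nucleotide paired-end sequencing of gene amplicons before and after pooled Saccharomyces cerevisiae strains, carrying tRNA-Arg(CCU) gene variants at the native locus, were competed in YPD at 37°C for 24 hours in six replicates. A genotype was kept only with ≥ 100 starting reads, and estimates < 0.5 were set to 0.5.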
row,Variant,yeast fitness
1,GUUCCGUUGGCGUCAUGGUAACGCGUCUCCUUCCUAAGGAGAAGACUGCGGGUUCGAAUCCUGUACGGAACG,0.609
2,GUUCCGUUGGCGUCAUGGUAACGCGUCUCCUUCCUAAGGAGAAGACUGCGGGUUCGAGUCCCGUACGGAGCG,0.612
3,GUUCCGUUGGCGUCAUGGUAACGCGUCUCCCUACUAUGGAGAAGACUGCGGGUUCGAGUCCGGUACGGAACG,≤ 0.5
4,GUUCCGUUGGCGUCAUGGUAACGCGUCUCCCUCCUAAGGAGAAGAUUGCCGGUUCGAGUCACGUACGGACCG,≤ 0.5
5,GUUCCGUUGGCGUCAUGGUAACGCGUCUCCCUCCUAAGGAGAAGAAGGCGGGUUCGAGUCCCGUACGGAACG,≤ 0.5
6,GUUCCGUUGGCGUCAUGGUAACGCGUCUCCCUCCUAAGGAGAAGACUGCGGGUUAGAAUCCCGUACGGAACG,0.55
7,GUUCCGUUGGCGUCAUGGUAACGCGUCUCCUUCCUAAGGUGAAGACUGCGGGUUCGGGUCCCGUACGGAACG,0.53
8,GUUCCGUUGGCGUCAUGGUAACGCGUCUCCGUCCUAAGGAGAAGACUGCGGGUUCGAGUCCAGUACUGAACG,≤ 0.5
9,GUUCCGUUGGCGUCAUGGUAACGCGUCUCCCUCCUAAGGAGAAGACUGGGGGUUCGAGUCCCAUACGGAACG,0.593
10,GUUCCGUUGGCGUCAUGGUAACGCGUCUCCCUCCUAAGGAGAAGACUGGGGGUUCGAGUCCCCUACGGAACG,0.592
11,GUUCCGUUGGCGUCAUGGUAACGCGUCUCCCUCCUAAGGAGAAGACUGGGGGUCCGAGUCCCAUACGGAACG,≤ 0.5
12,GUUCCGUUGGCGUCAUGGUAACGCGUCUCCCUCCUAAGGAGAAGACUGGGGGUUCGAGUCCCGUACGGCACG,≤ 0.5
13,GUUCCGUUGGCGUCAUGGUAACGCGUCUCCGUCCUAUGCAGCAGACUGCGGGUUCGAGUCCCGUACGGAACG,≤ 0.5
14,GUUCCGUUGGCGUCAUGGUAACGCGUCUCCCUCCUAAGGAGAAGACUGCGGGUUCGAGUACCGUACGGAACG,0.589
15,GUUCCGUUGGCGUCAUGGUAACGCGUCUCUCUCCUAAGGAGAAGACUGCCGGUUCGAGUCCCGUAUGGAACG,≤ 0.5
16,GUUCCGUUGGCGUCAUGGUAACGCGUCUCCCUGCUAAGGAGAAGACUGCGGGUUCGAGUCCCGUACGGAACG,0.726
17,GUUCCGUUGGCGUCAUGGUAACGCGUCUCCCUCCUAAGGAGAAGACUGCGGGUUAGAGUCCCGUACGGCACG,≤ 0.5
18,GUUCCGUUGGCGUCAUGGUAACGCGUCUCCUUCCUAAGGAGAAGACUGCAGGUUGGAGUCCAGUACGGAACG,≤ 0.5
19,GUUCCGUUGGCGUCAUGGUAACGCGUCUCCCUCCUAAGGAGAAGAGUGCGGGUUCGAGUCCCGUACGGAACG,0.953

row,Variant,yeast fitness
1,GUUCCGUUGGCGUCAUGGUAACGCGUCUCCUUCCUAAGGGGAAGACUGCGGGUUCGAGUCCCGUACGGAACG,≤ 0.5
2,GUUCCGUUGGCGUCAUGGUAACGCGUCUCCCUCCUAAGGAGAAGACUGGGGGUUCGAGUCCCGUACGGAACG,0.542
3,GUUCCGUUGGCGUCAUGGUAACGCGUCUCCCUCCUAAGGAGAAGACUGAGGGUUCGAGUCCCGUACGGAACG,0.562
4,GUUCCGUUGGCGUCAUGGUAACGCGUCUCUCUCCUAAGGAGAAGACUGCGGGUUCGAGUCCCGUACGCAACG,≤ 0.5
5,GUUCCGUUGGCGUCAUGGUAACGCGUCUCCCUCUUAGGGAGAAGACUGCGGGUUCGAGUCCCGUACGGCACG,≤ 0.5
6,GUUCCGUUGGCGUCAUGGUAACGCGUCUCCCUCUUAAGGAGAAGACUGCGGGUUCGAGUCCCGUACGGAACG,≤ 0.5
7,GUUCCGUUGGCGUCAUGGUAACGCGUCUCCCUCGUAAGGAGAAGACUGCGGGUUCGAGUCCCGUACGGAACG,0.577
8,GUUCCGUUGGCGUCAUGGUAACGCGUCUCCCUCCUAAGGAGAAGAUUGCGGGAUCGAGUCCCGUACGGAACG,≤ 0.5
9,GUUCCGUUGGCGUCAUGGUAACGCGUCUCCCUCAUAGGGAGAAGACUGCGGGUUCGAGUCCUGUACGGAACG,≤ 0.5
10,GUUCCGUUGGCGUCAUGGUAACGCGUCUCCGUCCUAAGGAGAAGACUGCGGGUUCGAGUCCCGUACGGAACG,0.502
11,GUUCCGUUGGCGUCAUGGUAACGCGUCUCCAUCCUAAGGAGAAGACUGCGGGUUCGAGUCCCGUACGGAACG,0.669
12,GUUCCGUUGGCGUCAUGGUAACGCGUCUCCCUCUUAAGCAGAAGACUGCGGGUUCGAGUCCCGUACGGAUCG,≤ 0.5
13,GUUCCGUUGGCGUCAUGGUAACGCGUCUCGCUCCUAAGGAGAAGACUGCGGGUUCGAGUCCCGUACGUAACG,0.567
14,GUUCCGUUGGCGUCAUGGUAACGCGUCUCCCUGCUAAGGAGAACACUGCGGGUGCGACUCCCGUACGGAACG,≤ 0.5
15,GUUCCGUUGGCGUCAUGGUAACGCGUCUCCCUCCUAAGGAGAAGACUGCGGGUUUGAGUCGGGUACGGAACG,0.571
16,GUUCCGUUGGCGUCAUGGUAACGCGUCUCUCUCCUAAGGACAAGACUGCGGGUUCGAGUCCCGUACGGAACG,0.589
17,GUUCCGUUGGCGUCAUGGUAACGCGUCUCCCUCAUAACGAGAAGACUGCGGGUUCGAGUCCCGUACGGAACG,≤ 0.5
18,GUUCCGUUGGCGUCAUGGUAACGCGUCUCCCUCUUAAGCAGAAGACUGCGGGUUCGAGUCCCAUACGGAACG,≤ 0.5
19,GUUCCGUUGGCGUCAUGGUAACGCGUCUCCUUCCUUAGGAGAAGACUGCGGGUUCGAGUCCCGUACGGCACG,0.624
